Assay results published in the EternaBench riboswitch data.

Tested on: MS2 coat protein
Assay: apparent Kd, MS2 coat protein; higher = weaker binding; RNA-MaP array; theophylline 2 mM where present
How it was run: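 The apparent Kd is reported as the median of filtered per-cluster binding-curve fits. To get these curves, designs transcribed by stalled E. coli RNA polymerase on Illumina sequencing-chip clusters were titrated with SNAP-549-labelled MS2 coat protein from 0.7 or 1.5 nM, doubling to 3 µM. Titrations were run without and then with constant ligand in 100 mM Tris-HCl pH 7.5, 80 mM KCl, 4 mM MgCl2, BSA, DTT, yeast tRNA and Tween-20, and green signal was normalised to red-channel RNA signal and control-cluster median Fmax.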

[1] = designed as: OFF switch for theophylline, no ligand
[2] = ligand present: theophylline, designed as: OFF switch for theophylline
[3] = ligand present: theophylline, designed as: ON switch for theophylline
[4] = designed as: ON switch for theophylline, no ligand

“AAACUGGGUGUAAAAUAAAUAAUCACUGAUACCAGACUAUUUUAUGUCCCUUGGCAGCAGAAACAUGAGGAUCACCCAUGUAAUA” was tested, and the “apparent Kd” value [1] was 20.3 nM and the “apparent Kd” value [2] was 22.5 nM.

“AACAUACAUGAGGAUCACCCAUGUCACGAUACCAGAUACAUGAGGAUCCCUUGGCAGCGUCAUGAGGAUCACCCAUGUUGUACAU” was tested, and the “apparent Kd” value [1] was 16.5 nM and the “apparent Kd” value [2] was 58.3 nM.

With “AAGGGAGAAUCAGAUACCAGAGUAAGAUGGCAUGAUAAUUACAUGAGGAUCACCCAUGUACUCCCUUGGCAGCUGACAAUAUAUU” the “apparent Kd” value [1] was 10.2 nM and the “apparent Kd” value [2] was 12.2 nM.

“AAUAACAUGAGGAUCACCCAUGUAAAAGAUACCAGGGUGAUGAUCCUCCCUUGGCAGCUUACAGCUGAUCAAUAAGAUCGGCUGA” was tested, and the “apparent Kd” value [3] was 257 nM.

“AAUCUGUCGGGUGAUACCAGCCUCGGCGCAUCUCGCACCGAACAUGAGGAUCACCCAUGUGGCCCUUGGCAGCACAUGACAAAUC” was tested, and the “apparent Kd” value [4] was 371 nM and the “apparent Kd” value [3] was 82.2 nM.

“ACACAUGAGGAUCACCCAUGUGCAAUAGAUACCAGUGACGCGGUGCACCCUUGGCAGCUGUUGCUGAGUGAUGGUUCCCUCGGAA” was tested, and the “apparent Kd” value [1] was 36.6 nM and the “apparent Kd” value [2] was 58.5 nM.

“ACACAUGAGGAUCACCCAUGUUCAAUAGAUACCAGUGAUACGGUGCACCCUUGGCAGCUGUUGCUGAGUGAUGGUUCCCUCGGAA” was tested, and the “apparent Kd” value [4] was 55.2 nM and the “apparent Kd” value [3] was 77.7 nM.

For “ACAUCCAGAUUAAUCGUGGGCAUACUCGAUACCAGUAUUUUAACCUACCCUUGGCAGCGACAUGAGGAUCACCCAUGUGAGAUGA”, the “apparent Kd” value [1] was 22.8 nM and the “apparent Kd” value [2] was 30 nM.

“ACAUCCAGGUUAAUCGUGGGCAUACUCGAUACCAGUAUUUUAAUCUACCCUUGGCAGCGACAUGAGGAUCACCCAUGUGCGAUGA” was tested, and the “apparent Kd” value [1] was 12.4 nM and the “apparent Kd” value [2] was 19.3 nM.

With “ACAUGAGCAUCAGCCUUGUAGGAACUAGAUACCAGCCCAACAUGAGGCCCUUGGCAGCUGACAACAUGAGGAUCACCCAUGUCAC” the “apparent Kd” value [1] was 36.2 nM and the “apparent Kd” value [2] was 34.1 nM.

For “ACAUGAGGAUCACCCAUGUAAUGGCACGAUACCAGCUGAUCCCGUGGCCCUUGGCAGCGUCCGGUGUGGUCCGCCGGGUUGGACG”, the “apparent Kd” value [4] was 23.1 nM and the “apparent Kd” value [3] was 35 nM.

For “ACAUGAGGAUCACCCAUGUCUGCCACUGAUACCAGCGGAAGCCAACGCCCUUGGCAGCAGAACAUGAGGAUCACCCAUGUAGGCA”, the “apparent Kd” value [4] was 308 nM and the “apparent Kd” value [3] was 169 nM.

“ACGACGCAUAGUGAUACCAGUAGAACAUGAGGAUCACCCAUGUCUGUGGCGCACCACCUCUGCCCUUGGCAGCACUAUGCGUCAG” was tested, and the “apparent Kd” value [4] was 13.4 nM and the “apparent Kd” value [3] was 12.8 nM.

With “ACUUCAUGAGGUGAUACCAGCCAAUGACAUGAGGACAUGAGGAUCACCCAUGUUUAUGUAGGCCCUUGGCAGCACUGUAACAUGA” the “apparent Kd” value [4] was 20.6 nM and the “apparent Kd” value [3] was 25.9 nM.

In the case of “ACUUUGUCGGGUGAUACCAGCCUCGGCACAUCUCGUGCCGAACAUGAGGAUCACCCAUGUGGCCCUUGGCAGCACAUGACAACUC”, the “apparent Kd” value [4] is reported as 375 nM and the “apparent Kd” value [3] is reported as 67 nM.

With “AGAACAAAACUAAAUAAACAACUGGGUGAUACCAGCACAUGUGCGUGCCCUUGGCAGCAUCCGGCCACAUGAGGAUCACCCAUGU” the “apparent Kd” value [4] was 74 nM and the “apparent Kd” value [3] was 155 nM.

“AGCAGUACAACAGAUACCAGACUUUUAAUGCCUCUAAUUACAUGAGGAUCACCCAUGUUUGUCCCUUGGCAGCUGUUGUACUGCA” was tested, and the “apparent Kd” value [1] was 136 nM and the “apparent Kd” value [2] was 211 nM.

“AGCAUUGUAACAGAUACCAGACUUUUAAUGCCUCUAAUUACAUGAGGAUCACCCAUGUUUGUCCCUUGGCAGCUGUUAUGAUGCA” was tested, and the “apparent Kd” value [1] was 119 nM and the “apparent Kd” value [2] was 226 nM.

With “AGCCCUGUACUAGAUACCAGCUACAUGAGGAUCACCCAUGUGCGUCAAGACUGACUGUGUAGCCCUUGGCAGCUACUCGCAUGUA” the “apparent Kd” value [1] was 15.7 nM and the “apparent Kd” value [2] was 25.5 nM.

In the case of “AGCCUAUUACAUGAGGAUCACCCAUGUGAUACCAGUCAGGAAACUGACCCUUGGCAGCGCAUGAGGAUCACCCAUGCGCUAGGCA”, the “apparent Kd” value [1] is reported as 10.1 nM and the “apparent Kd” value [2] is reported as 10.2 nM.

In the case of “AGCUCAUAGAGUGAUACCAGACUACAUGAGGAUCACCCAUGUUACUUUUAAAUAUCAUUUGUCCCUUGGCAGCACAUGAAGAGCA”, the “apparent Kd” value [1] is reported as 13.6 nM and the “apparent Kd” value [2] is reported as 12.7 nM.

With “AGUAAUCUAAGAGAUACCAGACGGUAUAUAACAUGAGGAUCACCCAUGUUUUGGGUGUACGUCCCUUGGCAGCUCAAAAUGAUAA” the “apparent Kd” value [4] was 230 nM and the “apparent Kd” value [3] was 115 nM.

“AGUACUCGAACGGAUACCAGCCGGACAUGAGGAUCACCCAUGUCCUACCAAUGUUCGGUUGGCCCUUGGCAGCCGUUCGUGUACA” was tested, and the “apparent Kd” value [4] was 588 nM and the “apparent Kd” value [3] was 35.2 nM.

With “AGUGUAUCCAUCGAUACCAGCCACAACGUAACAUACACAUGAGGAUCACCCAUGUUGUGUGGCCCUUGGCAGCGGUGCCUGUGUA” the “apparent Kd” value [4] was 14.3 nM and the “apparent Kd” value [3] was 12.2 nM.

In the case of “AGUGUAUCCAUCGAUACCAGCCACCACCGAUAGACCACAUGAGGAUCACCCAUGUUGGGUGGCCCUUGGCAGCGGUGGCUGUGUA”, the “apparent Kd” value [4] is reported as 287 nM and the “apparent Kd” value [3] is reported as 1190 nM.

With “AGUGUUAUAACUGAUACCAGACUCUCAUGUUUACAUGAGGAUCACCCAUGUUAUUUCUUUGUCCCUUGGCAGCAGAAUUAACACA” the “apparent Kd” value [4] was 208 nM and the “apparent Kd” value [3] was 38.2 nM.
